Test results taken from ChEMBL document CHEMBL1150355, “Design and evaluation of a novel series of 2,3-oxidosqualene cyclase inhibitors with low systemic exposure, relationship between pharmacokinetic properties and ocular toxicity” (Bioorg Med Chem, 2008).
Active and inactive are the calls of the source. No cut-off for these calls is given here.

Assays:
[1] = biological target: T1, Lanosterol synthase (Homo sapiens) (UniProt P48449); experiment: Inhibition of 2,3-oxidosqualene-lanosterol cyclase at 200 nM
T1 sequence (whole entry): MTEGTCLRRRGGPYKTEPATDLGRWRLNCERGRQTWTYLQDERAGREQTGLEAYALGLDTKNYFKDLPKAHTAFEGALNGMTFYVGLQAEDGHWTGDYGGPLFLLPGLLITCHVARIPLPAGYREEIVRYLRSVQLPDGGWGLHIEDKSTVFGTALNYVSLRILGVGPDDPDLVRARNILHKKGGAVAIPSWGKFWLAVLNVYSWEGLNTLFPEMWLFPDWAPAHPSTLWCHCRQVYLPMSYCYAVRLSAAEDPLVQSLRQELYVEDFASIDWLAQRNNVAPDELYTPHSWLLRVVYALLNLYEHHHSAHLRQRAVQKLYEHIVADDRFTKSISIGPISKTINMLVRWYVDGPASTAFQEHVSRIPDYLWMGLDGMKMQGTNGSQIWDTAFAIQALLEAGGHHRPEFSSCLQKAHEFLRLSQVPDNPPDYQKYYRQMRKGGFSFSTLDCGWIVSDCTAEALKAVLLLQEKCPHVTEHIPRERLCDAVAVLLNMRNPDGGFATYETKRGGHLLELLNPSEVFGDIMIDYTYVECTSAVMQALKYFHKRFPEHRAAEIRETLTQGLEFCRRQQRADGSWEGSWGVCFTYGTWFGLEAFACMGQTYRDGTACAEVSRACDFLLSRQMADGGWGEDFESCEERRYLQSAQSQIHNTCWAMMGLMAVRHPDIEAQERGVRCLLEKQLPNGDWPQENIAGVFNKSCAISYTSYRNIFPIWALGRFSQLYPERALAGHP
Outline: (§1)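 HepG2 cells were incubated 24 h with compound in BME with 10% fetal calf serum, then labelled with [14C]mevalonate (7.4 kBq). Lipids were extracted with heptane/isopropanol and separated by TLC. [14C]cholesterol, MES and DES were identified against standards and quantified by phosphorimaging, scoring cholesterol synthesis inhibition together with MES/DES formation.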

Rattus norvegicus [2] = experiment: Induction of neosynthetized 2,3 mono-epoxysqualene synthesis in OFA rat liver at 2 mg/kg, po after 3 hrs relative to BIBB 515; type: functional
Outline: (§2)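 Male OFA rats dosed orally at 2 mg/kg. Sterol synthesis was labelled by ip [14C]mevalonate (370 kBq) for the final hour, giving 3 h or 8 h total exposure. Lens and liver lipids were extracted with isopropanol, separated by TLC, and cholesterol and MES radioactivity quantified by phosphorimaging. Cholesterol inhibition is relative to vehicle-treated rats, and MES as % of BIBB 515-treated rats (100%).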

Lanosterol synthase = biological target: T2, Lanosterol synthase (Homo sapiens, UniProt P48449); experiment: Inhibition of 2,3-oxidosqualene-lanosterol cyclase; outline: as §1
T2 sequence (P48449 whole entry): T1 sequence (whole entry)

[3] = Metabolic stability in rat liver microsomes assessed as intrinsic clearance […]; type: ADME, Microsome
Rattus norvegicus [4] = experiment: Inhibition of neosynthetized cholesterol synthesis in OFA rat liver at 2 mg/kg, po after 3 hrs; type: functional; outline: as §2
Rattus norvegicus [5] = experiment: Ocular toxicity in Sprague-Dawley rat assessed as opacification of anterior lens at 30 mg/kg, po administered once daily for 21 days; type: organism-based, Lens of camera-type eye; set-up: dose 30 mg/kg, route oral; conditions: in vivo, 504 h
Outline: (§3)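 Sprague–Dawley rats (male and female, n = 3) were dosed orally once daily for 21 days. Anterior lens opacification was scored from 0 to 6 (4 marked, 5 very marked, 6 severe), with histological examination of the eye.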

Rattus norvegicus [6] = experiment: Induction of neosynthetized 2,3 mono-epoxysqualene synthesis in OFA rat lens at 2 mg/kg, po after 8 hrs relative to BIBB 515; type: functional, Lens of camera-type eye; outline: as §2
Rattus norvegicus [7] = experiment: Inhibition of 2,3-oxidosqualene-lanosterol cyclase in male Sprague-Dawley rat assessed as 2,3 mono-epoxysqualene appearance in liver at 30 mg/kg, po administered once daily for 21 days; type: functional, organism-based; set-up: dose 30 mg/kg
Outline: (§4)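 Sprague–Dawley rats (3 per sex) were dosed orally once daily for 21 days. On day 21, 3 h after the last dose, rats were sacrificed and hepatic lipids extracted and separated by TLC. MES was visualised with 5% phosphomolybdic acid in isopropanol, and MES mass quantified by densitometry.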

Rattus norvegicus [8] = experiment: Inhibition of 2,3-oxidosqualene-lanosterol cyclase in female Sprague-Dawley rat assessed as 2,3 mono-epoxysqualene appearance in liver at 10 mg/kg, po administered once daily for 21 days; type: functional, organism-based; set-up: dose 10 mg/kg; outline: as §4
Rattus norvegicus [9] = experiment: Inhibition of 2,3-oxidosqualene-lanosterol cyclase in male Sprague-Dawley rat assessed as 2,3 mono-epoxysqualene appearance in liver at 10 mg/kg, po administered once daily for 21 days; type: functional, organism-based; set-up: dose 10 mg/kg; outline: as §4
Rattus norvegicus [10] = experiment: Induction of neosynthetized 2,3 mono-epoxysqualene synthesis in OFA rat liver at 2 mg/kg, po after 8 hrs relative to BIBB 515; type: functional; outline: as §2
Rattus norvegicus [11] = experiment: Induction of neosynthetized 2,3 mono-epoxysqualene synthesis in OFA rat lens at 2 mg/kg, po after 3 hrs relative to BIBB 515; type: functional, Lens of camera-type eye; outline: as §2
[12] = Biodistribution in OFA rat liver at 1 mg/kg, iv after 6 hrs; type: ADME, organism-based; set-up: dose 1 mg/kg, route intravenous; conditions: read-out: Drug uptake
Outline: (§5)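 OFA rats (n = 10) dosed 1 mg/kg by iv bolus via penis vein in 10% DMA/90% PEG200. Plasma and tissue homogenates in borate buffer 0.1 M pH 11.5 were extracted with ethyl ether and analysed by LC. Plasma AUC was computed over 0–6 h.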

[13] = AUC (0 to 6 hrs) in OFA rat at 1 mg/kg, iv; type: ADME, organism-based; set-up: time < 6 hr, dose 1 mg/kg, route intravenous; conditions: plasma; outline: as §5
Rattus norvegicus [14] = experiment: Inhibition of neosynthetized cholesterol synthesis in OFA rat lens at 2 mg/kg, po after 3 hrs; type: functional; conditions: Lens of camera-type eye; outline: as §2
Rattus norvegicus [15] = experiment: Inhibition of 2,3-oxidosqualene-lanosterol cyclase in female Sprague-Dawley rat assessed as 2,3 mono-epoxysqualene appearance in liver at 2 mg/kg, po administered once daily for 21 days; type: functional, organism-based; set-up: dose 2 mg/kg; outline: as §4
Rattus norvegicus [16] = experiment: Inhibition of neosynthetized cholesterol synthesis in OFA rat liver at 2 mg/kg, po after 8 hrs; type: functional; outline: as §2
[17] = Biodistribution in OFA rat liver at 1 mg/kg, iv after 2 hrs; type: ADME, organism-based; set-up: dose 1 mg/kg, route intravenous; conditions: read-out: Drug uptake; outline: as §5
Rattus norvegicus [18] = experiment: Inhibition of neosynthetized cholesterol synthesis in OFA rat lens at 2 mg/kg, po after 8 hrs; type: functional; conditions: Lens of camera-type eye; outline: as §2
Rattus norvegicus [19] = experiment: Inhibition of 2,3-oxidosqualene-lanosterol cyclase in female Sprague-Dawley rat assessed as 2,3 mono-epoxysqualene appearance in liver at 30 mg/kg, po administered once daily for 21 days; type: functional, organism-based; set-up: dose 30 mg/kg; outline: as §4
Rattus norvegicus [20] = experiment: Inhibition of 2,3-oxidosqualene-lanosterol cyclase in male Sprague-Dawley rat assessed as 2,3 mono-epoxysqualene appearance in liver at 2 mg/kg, po administered once daily for 21 days; type: functional, organism-based; set-up: dose 2 mg/kg; outline: as §4
[21] = Biodistribution in OFA rat eyes at 1 mg/kg, iv after 2 hrs; type: ADME, organism-based; set-up: dose 1 mg/kg, route intravenous; conditions: eye, read-out: Drug uptake; outline: as §5
[22] = Biodistribution in OFA rat eyes at 1 mg/kg, iv after 6 hrs; type: ADME, organism-based; set-up: dose 1 mg/kg, route intravenous; conditions: eye, read-out: Drug uptake; outline: as §5
Rattus norvegicus [23] = experiment: Ocular toxicity in Sprague-Dawley rat assessed as opacification of anterior lens at 2 mg/kg, po administered once daily for 21 days; type: organism-based, Lens of camera-type eye; set-up: dose 2 mg/kg, route oral; conditions: in vivo, 504 h; outline: as §3

SMILES	Activity (Rattus norvegicus [2]) [%]	IC50 (Lanosterol synthase) [nM]	CLint scaled [3] [mL/min/g]	inhibition in vivo at 2 mg/kg (Rattus norvegicus [4]) [%]	Activity (Rattus norvegicus [6]) [%]	Activity (Rattus norvegicus [10]) [%]	Activity (Rattus norvegicus [11]) [%]	concentration at 6 h [12] [ng/g]	AUC(0-t) at 6 h [13] [ng·h/mL]	inhibition in vivo at 2 mg/kg (Rattus norvegicus [14]) [%]	inhibition in vivo at 2 mg/kg (Rattus norvegicus [16]) [%]	concentration at 2 h [17] [ng/g]	inhibition in vivo at 2 mg/kg (Rattus norvegicus [18]) [%]	concentration at 2 h [21] [ng/g]	concentration at 6 h [22] [ng/g]	other results
CN(C)Cc1cccc(-c2ccc(CCNS(=O)(=O)c3ccc(C#N)cc3)cc2)c1																Activity [1]: inactive
O=C(c1ccc(Cl)cc1)N1CCN(Cc2ccc(-c3ccncc3)cc2)CC1	55	3	6	64												
CN1CCN(c2ccc(CN3CCN(S(=O)(=O)c4ccc(Cl)cc4)CC3)cc2)CC1	111	6	5.4	75	29	232	162	3270	97	67	62	6600	67	278	123	Activity (Rattus norvegicus [5]): Toxic; Activity (Rattus norvegicus [7]): Toxic; Activity (Rattus norvegicus [8]): Toxic; Activity (Rattus norvegicus [9]): Toxic; Activity (Rattus norvegicus [15]): Toxic; Activity (Rattus norvegicus [19]): Toxic; Activity (Rattus norvegicus [20]): Toxic
O=C(N1CCN(Cc2ccc(-n3ccnc3)cc2)CC1)C(F)(F)F																Activity [1]: inactive
O=S(=O)(c1ccc(Cl)cc1)N1CCN(Cc2ccc(-c3ccncc3)cc2)CC1	45	13	1.3	66												
N#Cc1ccc(S(=O)(=O)NCCc2ccc(C(O)c3cccnc3)cc2)cc1 (racemic)																EC50 (Lanosterol synthase): 100 nM
Clc1ccc(CN2CCN(Cc3ccc(-c4ccncc4)cc3)CC2)cc1		316														
CN(C)Cc1ccc(-c2ccc(CCNS(=O)(=O)c3ccc(C#N)cc3)cc2)cc1	6	28	9.9	47												
O=C(c1ccc(Cl)cc1)N1CCC(=Cc2ccc(C3=NCCO3)cc2)CC1	100		2.3	85	100	100	100	169	1030	79	40	301	61	< 10	< 10	
O=C(c1ccc(Cl)cc1)N1CCN(Cc2ccc(-n3ccnc3)cc2)CC1	156	32	0.2	85	51	85	104	660	534	76	20	2010	0	65	< 10	Activity (Rattus norvegicus [5]): Toxic; Activity (Rattus norvegicus [7]): Toxic; Activity (Rattus norvegicus [8]): Toxic; Activity (Rattus norvegicus [9]): Toxic; Activity (Rattus norvegicus [23]): Non-toxic; Activity (Rattus norvegicus [15]): Toxic; Activity (Rattus norvegicus [19]): Toxic; Activity (Rattus norvegicus [20]): Non-toxic
